Laboratory results reported in ChEMBL document CHEMBL1139323, “Radiosynthesis, in vitro and in vivo evaluation of 123I-labeled anandamide analogues for mapping brain FAAH” (Bioorg Med Chem, 2009).

Key:
[1] = molecular target: T1, Fatty-acid amide hydrolase 1 (Rattus norvegicus, UniProt P97612); test: Inhibition of rat recombinant FAAH assessed as [3H]AEA hydrolysis preincubated 60 mins before [3H]AEA substrate addition
T1 sequence (P97612 whole entry): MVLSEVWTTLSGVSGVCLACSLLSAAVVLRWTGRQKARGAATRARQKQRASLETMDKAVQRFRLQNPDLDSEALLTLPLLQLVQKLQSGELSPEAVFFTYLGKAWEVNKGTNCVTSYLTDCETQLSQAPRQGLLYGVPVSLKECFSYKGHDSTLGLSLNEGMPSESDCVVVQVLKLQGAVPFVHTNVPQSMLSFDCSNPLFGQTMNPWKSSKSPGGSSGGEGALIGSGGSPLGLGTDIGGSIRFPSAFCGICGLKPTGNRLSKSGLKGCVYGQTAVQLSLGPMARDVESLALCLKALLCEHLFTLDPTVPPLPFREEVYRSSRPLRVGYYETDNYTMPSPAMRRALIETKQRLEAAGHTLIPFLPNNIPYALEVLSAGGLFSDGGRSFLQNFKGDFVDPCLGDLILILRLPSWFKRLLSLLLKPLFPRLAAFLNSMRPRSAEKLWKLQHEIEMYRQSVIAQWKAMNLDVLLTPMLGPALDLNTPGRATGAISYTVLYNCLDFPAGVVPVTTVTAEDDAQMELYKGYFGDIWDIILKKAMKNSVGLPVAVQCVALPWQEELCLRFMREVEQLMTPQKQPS
Summary of the method: (§1)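 Recombinant MBP-rat FAAH (1.2 µg/assay) in 10 mM Tris-HCl pH 7.6, 1 mM EDTA. Compound used at levels giving 20%, 50% and 80% inhibition and preincubated with enzyme for 15, 30 or 60 min. 2 µM [3H]-AEA then added, 10 min at 37 °C. Aqueous [3H]-ethanolamine counted by scintillation; IC50 by sigmoidal variable-slope fit.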

[2] = molecular target: T1, Fatty-acid amide hydrolase 1; test: Inhibition of rat recombinant FAAH assessed as [3H]AEA hydrolysis preincubated before [3H]AEA substrate addition; summary of the method: as §1
[3] = molecular target: T1, Fatty-acid amide hydrolase 1; test: Inhibition of rat recombinant FAAH assessed as [3H]AEA hydrolysis
Summary of the method: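 Recombinant rat FAAH fused to maltose binding protein, 1.2 µg per assay, in 10 mM Tris-HCl pH 7.6 with 1 mM EDTA. Test compound at ten concentrations (5 µM–1.5 nM), no preincubation. [3H]-AEA added at 2 µM final, 10 min at 37 °C. Stopped with chloroform/methanol; [3H]-ethanolamine in aqueous phase counted by scintillation. Three experiments; sigmoidal variable-slope fit of % control.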

Mus musculus = species on record: Mus musculus; test: Stability in NMRI mouse by HPLC; type: ADME, organism-based; conditions: in vivo
Summary of the method: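 Three male mice injected with about 200 µCi 123I-tracer in ethanol/saline (8:92) and killed at 3 min. Plasma and brain extracted with acetonitrile and centrifuged. Supernatant run on C18 HPLC (acetonitrile/water/formic acid 80:20:0.1, 6 ml/min); 0.5-min fractions gamma-counted, plus radio-TLC.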

[4] = molecular target: T1, Fatty-acid amide hydrolase 1; test: Inhibition of rat recombinant FAAH assessed as [3H]AEA hydrolysis preincubated 30 mins before [3H]AEA substrate addition; summary of the method: as §1
[5] = molecular target: T1, Fatty-acid amide hydrolase 1; test: Inhibition of rat recombinant FAAH assessed as [3H]AEA hydrolysis preincubated 15 mins before [3H]AEA substrate addition; summary of the method: as §1
Stomach [6] = test: Drug uptake in NMRI mouse stomach at 4 to 5 uCi, iv after 1 hr post injection; type: ADME, organism-based; conditions: in vivo
Summary of the method: (§2)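 Adult male NMRI mice (20–25 g) given 4–5 µCi of 123I-tracer iv via tail vein in ethanol/saline (8:92). Killed by cervical dislocation under isoflurane at set times, n = 3 per time point. Organs removed and weighed, radioactivity gamma-counted. Uptake expressed as %ID/g tissue ± SD.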

Plasma = test: Stability in NMRI mouse plasma at 3 uCi; type: ADME, cell-free
Summary of the method: (§3)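 Brain and EDTA plasma from three male NMRI mice, kept on ice, spiked ex vivo with 3 µCi 123I-tracer. Extracted with acetonitrile and centrifuged; supernatant and pellet gamma-counted for extraction efficiency. Supernatant analysed by radio-TLC (silica, hexane/ethyl acetate 4:6) and C18 HPLC (acetonitrile/water/formic acid 80:20:0.1), fractions gamma-counted.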

Stomach [7] = test: Drug uptake in NMRI mouse stomach at 4 to 5 uCi, iv after 1 min post injection; type: ADME, organism-based; conditions: in vivo; summary of the method: as §2
Brain [8] = test: Drug uptake in NMRI mouse brain at 4 to 5 uCi, iv after 3 mins post injection; type: ADME, organism-based; conditions: in vivo, 0.05 h
Summary of the method: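 Adult male NMRI mice (20–25 g) given 4–5 µCi radiotracer iv via tail vein in 200 µl ethanol/saline (8:92). Killed by cervical dislocation under isoflurane at set times after injection, n = 3 per time point. Brain removed and weighed, radioactivity gamma-counted. Uptake given as %ID/g tissue ± SD.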

[9] = Drug uptake in NMRI mouse small intestine at 4 to 5 uCi, iv after 10 mins post injection; type: ADME, organism-based; conditions: in vivo; summary of the method: as §2
[10] = Drug uptake in NMRI mouse large intestine at 4 to 5 uCi, iv after 10 mins post injection; type: ADME, organism-based; conditions: in vivo; summary of the method: as §2
Brain [11] = test: Stability in NMRI mouse brain at 3 uCi; type: ADME, tissue-based; summary of the method: as §3
Brain [12] = test: Drug uptake in NMRI mouse brain at 4 to 5 uCi, iv after 10 mins post injection; type: ADME, organism-based; conditions: in vivo; summary of the method: as §2

## CCCCC/C=C\C/C=C\CCCCCCCC(=O)NCCI
[1]
  IC50: 7.33 µM
[2]
  IC50: 6.2 µM
[3]; read-out: IC50
  IC50: 5.78 µM
Mus musculus
  Activity: Active
[4]
  IC50: 7.64 µM
[5]
  IC50: 6.66 µM

## CCCCC/C=C\C/C=C\CCCCCCCC(=O)NCC[123I]
Stomach [6]
  Drug uptake: 24.57 % ID/g
Plasma
  Stability: 94%
Stomach [7]
  Drug uptake: 2.58 % ID/g
Brain [8]
  Drug uptake: 1.23 % ID/g
[9]
  Drug uptake: 1.84 % ID/g
[10]
  Drug uptake: 1.33 % ID/g
Brain [11]
  Stability: 94%

## CCCCC/C=C\C/C=C\C/C=C\C/C=C\CCCC(=O)NCC[123I]
Stomach [6]
  Drug uptake: 17.74 % ID/g
Plasma
  Stability: 92%
Stomach [7]
  Drug uptake: 3.1 % ID/g
Brain [12]
  Drug uptake: 0.579 % ID/g
[9]
  Drug uptake: 1.46 % ID/g
[10]
  Drug uptake: 1.04 % ID/g
Brain [11]
  Stability: 89%

## CCCCC/C=C\C/C=C\CCCCCCCC(=O)NCCO [LINOLEOYLETHANOLAMIDE]
[3]; read-out: IC50
  IC50: 7.58 µM
[3]; read-out: pIC50 (converted)
  IC50: 7.59 µM

## CCCCC/C=C\C/C=C\C/C=C\C/C=C\CCCC(=O)NCCI
[1]
  IC50: 10.1 µM
[2]
  IC50: 4.31 µM
[3]; read-out: IC50
  IC50: 3.14 µM
Mus musculus
  Activity: Active
[4]
  IC50: 9.89 µM
[5]
  IC50: 7.93 µM
